ChEMBL document CHEMBL1145773, “Design, synthesis, SAR, and molecular modeling studies of acylthiocarbamates: a novel series of potent non-nucleoside HIV-1 reverse transcriptase inhibitors structurally related to phenethylthiazolylthiourea derivatives” (J Med Chem, 2003)
pEC50: −log10 of the molar value.

Experiments:
MT4 = test: Selectivity index which is the ratio of CC50 and EC50 was determined; assay type: functional, Homo sapiens
Procedure, shortened: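 MT-4 cells (1 × 10^4/well) were seeded with or without serial compound dilutions, then infected with HIV-1 IIIB at enough CCID50 for complete cytopathogenicity by day 4. Cultures were incubated at 37 °C and viability was read by MTT. […] Cytotoxicity was run in parallel on mock-infected cells, and SI = CC50/EC50. Data are means of three separate experiments.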

MT-4 (Homo sapiens) = test: Concentration required to reduce the viability of mock-infected MT-4 cells by 50% was determined by MTT method; settings: MT4
[1] = tested on: Human immunodeficiency virus 1; test: Anti HIV-1 activity of selected N-acylthiocarbamates against Y181C resistant mutant; assay type: functional, organism-based
Procedure, shortened: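 Acutely infected MT-4 cells (1 × 10⁴ cells/well) incubated at 37 °C with serial compound dilutions (DMSO stock, diluted in medium) and Y181C mutant virus (NIH N119; titer 1.3 × 10⁶ CCID₅₀/mL) dosed to cause full cytopathogenicity by day 4. Viability read by MTT; EC₅₀ = concentration giving 50% protection from virus-induced cytopathogenicity.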

[2] = tested on: Human immunodeficiency virus 1; test: Concentration required to reduce the amount of p24 by 90% in HIV-1 infected C8166 cultures; assay type: functional, organism-based; settings: Human immunodeficiency virus 1, C8166
Procedure, shortened: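 C8166 cells (1 × 10^4/well) were infected with wt HIV-1 in the presence of graded compound concentrations, with DMSO stocks diluted in culture medium. After incubation at 37 °C, p24 antigen was measured by immunoenzymatic kit. EC90 is the concentration lowering p24 by 90%.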

SMILES | SI (MT4) | CC50 (MT-4 (Homo sapiens)) [µM] | pEC50 [1] | EC90 [2] [µM]
O=C(c1ccc(Cl)cc1Cl)N(C(=S)OCCOc1ccccc1)c1ccccc1 | 3.7 | 43 | – | –
Cc1ccccc1N(C(=O)c1cccs1)C(=S)OCCN1C(=O)c2ccccc2C1=O | >9 | > 100 | – | –
O=C(c1ccccc1)N(C(=S)OCCOc1ccccc1)c1ccc(F)cc1 | 17.6 | 70.7 | – | –
O=C(c1ccc(Cl)cc1)N(C(=S)OCCOc1ccccc1)c1ccccc1 | 12.9 | 133 | – | –
O=C(c1ccccc1)N(C(=S)OCCOc1ccccc1)C1CCCCC1 | – | > 200 | – | –
Cc1ccc(N(C(=O)c2cccs2)C(=S)OCCN2C(=O)c3ccccc3C2=O)cc1 | >250 | > 100 | – | –
O=C(c1ccc(Cl)cc1)N(C(=S)OCCc1ccccc1)c1ccccc1 | 10.7 | 43 | – | –
COc1cc(C(=O)N(C(=S)OCCOc2ccccc2)c2ccccc2)cc(OC)c1OC | >20.8 | > 200 | – | –
O=C1c2ccccc2C(=O)N1CCOC(=S)N(C(=O)c1ccccc1)c1ccc(Br)cc1 | >5714 | > 200 | – | –
O=C1c2ccccc2C(=O)N1CCOC(=S)N(C(=O)c1ccco1)c1ccc([N+](=O)[O-])cc1 | 2250 | 18 | 4.85 | 0.005
O=C(c1ccccc1)N(C(=S)OCCc1ccccc1)c1ccccc1 | 22 | 91 | – | –
O=C(c1ccco1)N(C(=S)OCc1ccccc1)c1ccccc1 | 1.9 | – | – | –
O=C1c2ccccc2C(=O)N1CCOC(=S)N(C(=O)c1cccs1)c1ccc(F)cc1 | >1000 | > 100 | – | –
Cc1ccc(C(=O)N(C(=S)OCCOc2ccccc2)c2ccccc2)cc1 | >20.2 | > 200 | – | –
O=C(/C=C/c1ccccc1)N(C(=S)OCCOc1ccccc1)c1ccccc1 | 8.65 | 66.6 | – | –
CCOc1ccc(N(C(=O)c2ccc(Cl)nc2)C(=S)OCCN2C(=O)c3ccccc3C2=O)cc1 | >200 | – | – | –
O=C(c1cc(Cl)cc(Cl)c1)N(C(=S)OCCOc1ccccc1)c1ccccc1 | 4.8 | 43 | – | –
O=C(c1ccco1)N(C(=S)OCCc1ccccc1)c1ccccc1 | 24 | 102 | – | –
O=C(/C=C/c1ccccc1)N(C(=S)OCCc1ccccc1)c1ccccc1 | 9 | 40.4 | – | –
COc1ccccc1N(C(=O)c1cccs1)C(=S)OCCN1C(=O)c2ccccc2C1=O | >9 | > 100 | – | –
O=C1c2ccccc2C(=O)N1CCOC(=S)N(C(=O)c1cccs1)c1cccc(Br)c1 | 44 | 53 | – | –
O=C1c2ccccc2C(=O)N1CCOC(=S)N(C(=O)c1cccs1)c1ccc([N+](=O)[O-])cc1 | 16800 | 168 | 4.24 | –
O=C1c2ccccc2C(=O)N1CCOC(=S)N(C(=O)c1cccs1)c1ccc(I)cc1 | 1800 | 18 | – | –
O=C(c1ccccc1)N(C(=S)OCc1ccco1)c1ccccc1 | – | 38.3 | – | –
O=C1c2ccccc2C(=O)N1CCOC(=S)N(C(=O)c1ccccc1)c1ccc(Cl)cc1 | >2000 | > 200 | < 4.00 | 0.13
O=C1c2ccccc2C(=O)N1CCOC(=S)N(C(=O)c1cccs1)c1cccc([N+](=O)[O-])c1 | 263 | 100 | – | –
O=C1c2ccccc2C(=O)N1CCOC(=S)N(C(=O)c1ccccc1)c1ccccc1 | >500 | > 200 | < 4.00 | 0.8
CC(COc1ccccc1)OC(=S)N(C(=O)Oc1ccccc1)c1ccccc1 (configuration not stated) | – | > 200 | – | –
CC(COc1ccccc1)OC(=S)N(C(=O)c1cccs1)c1cccc(Cl)c1 (configuration not stated) | >9 | > 100 | – | –
CC(COc1ccccc1)OC(=S)N(C(=O)c1cccs1)c1ccc(Cl)cc1 (configuration not stated) | >9 | > 100 | – | –
